Assay results gathered from unrelated publications.
Compare with care: the assays were run in different laboratories.
Target: Calcium/calmodulin-dependent protein kinase type II subunit alpha (CAMK2A, Homo sapiens, UniProt Q9UQM7)

CN(c1nccc(-c2cnn3ncccc23)n1)C1CC1
remaining binding (binding; 1 µM): 93%

CC(=O)C1=C(C)N(c2cccc(C(F)(F)F)c2)C(=O)N[C@@H]1c1ccc(C#N)nc1
remaining binding (cell-free assay, competition with immobilised ligand; 1 µM): 92.5%

COc1cnc(Nc2cccc(S(N)(=O)=O)c2)nc1N1CCN(c2ccccc2)CC1
remaining binding (binding, competition with immobilised ligand; 1 µM): 87%

Cc1cnn2ncc(-c3ccnc(N(C)C)n3)c2c1
remaining binding (binding; 1 µM): 86%

O=C(c1ccc(Nc2nccc(-c3cc4ccccc4s3)n2)cc1)N1CCC(N2CCCC2)CC1
remaining binding (binding, competition with immobilised ligand; 1 µM): 95%

F[C@@H]1CCN(c2nccc(-c3cnn4ncccc34)n2)C1
remaining binding (binding; 1 µM): 100%

C=CC(=O)N1CCC(C(=O)NCC(=O)N2CCN(c3nc(-c4cnc(N)nc4C(F)F)nc(N4CCOCC4)n3)CC2)CC1
remaining binding (binding, competition with immobilised ligand; 1 µM): 96%

COc1cnc(Nc2cccc(S(N)(=O)=O)c2)nc1N1CCN(c2ccccc2)C(=O)C1
remaining binding (binding, competition with immobilised ligand; 1 µM): 100%

C[C@@H](c1ccc(-n2cnc3c(N)ncnc32)cc1)N1CCc2nn(C)c(Cc3ccccc3)c2C1=O
remaining binding (binding, competition with immobilised ligand; 0.1 µM): 91%

O=C(Nc1c[nH]nc1C(=O)NC1CCNCC1)c1cc(F)cc(F)c1
remaining binding (binding, competition with immobilised ligand; 1 µM): 100%

NS(=O)(=O)c1cc(NC(=O)Cc2ccccc2)ccc1Oc1cccc(Cl)c1
remaining binding (cell-free assay, competition with immobilised ligand; 1 µM): 96%

c1cncc(-c2cccc(Nc3nccc(NC4CCCCC4)n3)c2)c1
remaining binding (binding, competition with immobilised ligand; 10 µM): 84%

CN(C)c1ncc(F)c(-c2cnn3ncccc23)n1
remaining binding (binding; 1 µM): 63%

FC(F)(F)c1ccc2c(c1)nc(-c1cccnc1)n2C1CC1
remaining binding (cell-free assay, competition with immobilised ligand; 1 µM): 88%

O=C(c1ccc(Nc2ncc(Cl)c(-c3ccc(Cl)s3)n2)cc1)N1CCC(N2CCCC2)CC1
remaining binding (binding, competition with immobilised ligand; 1 µM): 82%

O=C(NC[C@@H]1[C@H]2CN(C(=O)OCc3cc(C(F)(F)F)cc(C(F)(F)F)c3)C[C@@H]12)c1ccc2[nH]nnc2c1
remaining binding (cell-free assay, competition with immobilised ligand; 1 µM): 91%

C[C@@H]1CCN(c2nccc(-c3cnn4ncccc34)n2)C1
remaining binding (binding; 1 µM): 80%

O=C(N1CCS(=O)(=O)CC1)N1C[C@H](c2ccc(OC(F)(F)F)cc2)C[C@H](c2nc(C3CC3)no2)C1
remaining binding (cell-free assay, competition with immobilised ligand; 1 µM): 100%

c1cnn2ncc(-c3ccnc(N4CCC45COC5)n3)c2c1
remaining binding (binding; 1 µM): 76%

CN(C(=O)c1ccccc1)c1cc(N(C)c2ccc3c(c2)CCc2ccc(C(=O)NCCN4CCOCC4)cc2C3=O)ccc1F
remaining binding (cell-free assay, competition with immobilised ligand; 1 µM): 86%

N[C@@H]1CCN(c2nccc(-c3cnn4ncccc34)n2)C1
remaining binding (binding; 1 µM): 100%

Cc1cnc(Nc2ccc(C(=O)N3CCC(N4CCCC4)CC3)cc2)nc1-c1cc2ccccc2s1
remaining binding (binding, competition with immobilised ligand; 1 µM): 58%
